Reference: ChEMBL document CHEMBL1130338, “(E)- and (Z)-7-arylidenenaltrexones: synthesis and opioid receptor radioligand displacement assays” (J Med Chem, 1997)

Key:
Mu-type opioid receptor = Mu-type opioid receptor (Cavia porcellus, UniProt P97266); assay: Binding affinity was determined in a crude membrane preparation from guinea pig brain by displacement of [3H]DAMGO from Opioid receptor mu 1; format: cell membranes
Outline: (§1)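 Guinea pig brain (less cerebellum) homogenized in 0.05 M Tris pH 7.4, pelleted at 25000g (4 °C, 20 min), stored in 0.32 M sucrose at –70 °C. Diluted 1:60, giving 0.8–1.5 mg protein/mL. Radioligands at 1.0 nM ([3H]DAMGO μ, [3H]DPDPE δ, [3H]U69,593 κ). Test ligand in duplicate at nine concentrations, 1.0–1000 nM. Nonspecific binding with 10 μM naloxone. Incubated 60 min at 25 °C, then filtered and counted. Ki from IC50 via Cheng–Prusoff using KD measured in this homogenate.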

[1] = biological target: Kappa-type opioid receptor (Cavia porcellus, UniProt P41144); assay: Binding affinity was determined in a crude membrane preparation from guinea pig brain by displacement of [3H]U-69593 from Opioid receptor kappa 1; format: cell membranes; outline: as §1
[2] = biological target: Opioid receptors; mu & delta (UniProt P41143+P35372); assay: Selectivity ratio measured in terms of delta opioid receptor to the mu opioid receptor; format: protein assay; details: Cavia porcellus
Opioid receptors; mu & delta, sequence (P35372 whole entry, looked up): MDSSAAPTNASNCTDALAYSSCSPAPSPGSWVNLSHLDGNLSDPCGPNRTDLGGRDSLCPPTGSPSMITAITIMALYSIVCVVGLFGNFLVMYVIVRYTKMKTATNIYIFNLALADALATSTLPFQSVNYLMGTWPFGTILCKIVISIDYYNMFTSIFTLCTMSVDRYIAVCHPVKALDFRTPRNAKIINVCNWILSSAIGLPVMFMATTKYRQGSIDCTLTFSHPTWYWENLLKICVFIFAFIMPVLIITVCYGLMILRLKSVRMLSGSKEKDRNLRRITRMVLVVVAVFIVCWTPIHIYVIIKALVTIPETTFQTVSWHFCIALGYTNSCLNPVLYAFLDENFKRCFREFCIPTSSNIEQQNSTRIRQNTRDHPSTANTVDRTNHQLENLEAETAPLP
Opioid receptors; mu & delta, sequence (P41143 whole entry, looked up): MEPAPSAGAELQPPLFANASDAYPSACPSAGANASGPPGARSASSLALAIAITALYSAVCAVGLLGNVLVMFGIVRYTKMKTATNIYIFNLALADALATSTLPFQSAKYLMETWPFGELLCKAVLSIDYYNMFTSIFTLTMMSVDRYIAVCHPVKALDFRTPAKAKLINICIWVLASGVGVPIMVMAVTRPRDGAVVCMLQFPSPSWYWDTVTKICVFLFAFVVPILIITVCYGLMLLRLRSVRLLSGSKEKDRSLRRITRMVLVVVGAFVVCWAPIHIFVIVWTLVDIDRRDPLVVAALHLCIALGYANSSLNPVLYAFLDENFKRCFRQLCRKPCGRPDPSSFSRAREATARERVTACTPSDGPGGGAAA

Mu-type opioid receptor, sequence (P97266 whole entry): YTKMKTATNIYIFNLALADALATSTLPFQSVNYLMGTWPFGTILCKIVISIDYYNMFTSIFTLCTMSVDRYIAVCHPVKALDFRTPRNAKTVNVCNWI
Kappa-type opioid receptor, sequence (P41144 whole entry): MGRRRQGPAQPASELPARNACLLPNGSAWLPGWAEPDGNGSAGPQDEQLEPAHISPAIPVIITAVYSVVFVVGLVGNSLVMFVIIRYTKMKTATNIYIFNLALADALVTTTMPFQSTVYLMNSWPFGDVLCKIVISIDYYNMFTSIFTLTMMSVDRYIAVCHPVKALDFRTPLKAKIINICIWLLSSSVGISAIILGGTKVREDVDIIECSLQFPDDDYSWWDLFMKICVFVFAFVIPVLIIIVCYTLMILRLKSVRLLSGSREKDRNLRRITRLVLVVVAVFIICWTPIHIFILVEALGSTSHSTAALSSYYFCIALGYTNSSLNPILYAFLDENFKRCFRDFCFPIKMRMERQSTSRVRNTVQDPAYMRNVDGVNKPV

Row | Compound | Ki (Mu-type opioid receptor) [nM] | Ki [1] [nM] | Selectivity ratio [2]
1 | O=C1/C(=C\c2ccccc2)C[C@@]2(O)[C@H]3Cc4ccc(O)c5c4[C@@]2(CCN3CC2CC2)[C@H]1O5 | 33 | 34 | 8.6
2 | O=C1/C(=C/c2ccccc2)C[C@@]2(O)[C@H]3Cc4ccc(O)c5c4[C@@]2(CCN3CC2CC2)[C@H]1O5 [BNTX] | 26 | 48 | 4
3 | O=C1/C(=C/c2ccc(-c3ccccc3)cc2)C[C@@]2(O)[C@H]3Cc4ccc(O)c5c4C2(CCN3CC2CC2)[C@H]1O5 | 50 | 190 | 0.6
4 | O=C1/C(=C\c2cccc3ccccc23)C[C@@]2(O)[C@H]3Cc4ccc(O)c5c4C2(CCN3CC2CC2)[C@H]1O5 | 11 | 37 | 15
5 | O=C1/C(=C/c2cccc3ccccc23)C[C@@]2(O)[C@H]3Cc4ccc(O)c5c4C2(CCN3CC2CC2)[C@H]1O5 | 36 | 120 | 7.5
6 | O=C1/C(=C\c2ccc(-c3ccccc3)cc2)C[C@@]2(O)[C@H]3Cc4ccc(O)c5c4C2(CCN3CC2CC2)[C@H]1O5 | 210 | 400 | 4.2
7 | CC(C)CN1CCC23c4c5ccc(O)c4O[C@H]2C(=O)/C(=C\c2ccc4ccccc4c2)C[C@@]3(O)[C@H]1C5 | – | – | 3
8 | O=C1/C(=C/c2c3ccccc3cc3ccccc23)C[C@@]2(O)[C@H]3Cc4ccc(O)c5c4C2(CCN3CC2CC2)[C@H]1O5 | 110 | 170 | 6.4
9 | O=C1/C(=C\c2c3ccccc3cc3ccccc23)C[C@@]2(O)[C@H]3Cc4ccc(O)c5c4C2(CCN3CC2CC2)[C@H]1O5 | 34 | 100 | 14
10 | O=C1/C(=C/c2ccc3ccccc3c2)C[C@@]2(O)[C@H]3Cc4ccc(O)c5c4C2(CCN3CC2CC2)[C@H]1O5 | 23 | 74 | 0.6
